# Results taken from PubChem BioAssay.
# A number with no mark means an inactive call. Inconclusive results are not listed. Calls of active or inactive are those of the source.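 The calls were made as follows, unless noted: active = viability increase at or above a cutoff of the median across tested compounds plus 3 SD (cut at about 8.5% in these data, passing the limit was not always enough); inconclusive = some gains above the cutoff, reason not given; inactive = the rest.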
# Assays:
# [1] = S. cerevisiae growth inhibition in permissive medium (OD615), pilot counter-assay for S. cerevisiae lifespan shortening project, permissive growth control (AID 705;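 active = growth inhibition above 25% in both replicates, a cutoff set 3 SD above the mean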); details: OD615, 24 h, at 10 µM, active compounds read high
# Method in brief: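 System: Engineered DeaD yeast | Buffer or medium: SC raffinose/galactose permissive medium | Doses: 10 µM single dose, 0.25% DMSO | Times: 24 h exposure, 30 °C | Measured by: OD615 turbidity read | Read-out: Yeast growth inhibition indicated by reduced 24 h OD615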
# [2] = S. cerevisiae growth inhibition in restrictive medium, OD615, pilot screen, restrictive growth control, yeast lifespan reduction project (AID 706;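 active = growth inhibition above a set limit, 3 SD over mean compound inhibition, in both replicates, cut at about 43% in these data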;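 also: modified DeaD lifespan yeast strain shifted to restrictive glucose medium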); details: OD615, 48 h, at 10 µM, active compounds read high
# Method in brief: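 Assay system: engineered S. cerevisiae DeaD strain; Buffer or medium: CSMM-D glucose medium; Dosing: 10 µM compound, 0.25% DMSO; Times: cell pre-growth 4 h, compound exposure 48 h, 30 °C; Detection: absorbance (optical density) measured at 615 nm.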
# [3] = doxorubicin toxicity protection in MRP-1 cells – H69AR cells, CellTiter-Glo, duplicate, MRP-1 activator project, pilot screen (AID 807); details: H69AR viability with doxorubicin, CellTiter-Glo luminescence; at 10 µM; active compounds read high;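 also: compound pretreatment 18-22 h then 72 h combined with doxorubicin; 0% = doxorubicin alone and 100% = vehicle without doxorubicin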
# [4] = viability of HCT116 without oncogenic beta-catenin – human colon tumor cells, pilot screen (AID 823;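 active = cell viability at or below a set limit in both duplicate runs, the limit being the all-compound median minus 4 SD, cut at about 23% in these data, passing the limit was not always enough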;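 also: 0% = wells killed by 20 µM Hyamine and 100% = untreated DMSO cell wells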); details: HCT116 beta-catenin knockout viability, CellTiter-Glo, 60 h; at 10 µM; active compounds read low
# [5] = viability of PTEN-null HCT116 cells – cell-based, HCT116 clonal line, CellTiter-Glo, pilot screen (AID 824;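 active = viability at or below 27.92% in each of two runs, the all-compound median minus 4 SD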;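 also: 0% = 20 µM Hyamine control and 100% = vehicle cell control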); details: HCT116 PTEN-deleted viability, 60 h, at 10 µM, active compounds read low
# [6] = RAM pathway blockade in budding yeast – dse1pr::URA3 reporter, 5-FOA selection, pilot screen (AID 869;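 active = inhibition over a set limit, the all-compound mean plus 3 SD, in both replicate runs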;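 also: 0% = DMSO wells with no growth and 100% = 10 µM 1-NA-PP1 with full growth; RAM network block rescues cells from 5-FOA so hits raise OD615 growth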); details: S. cerevisiae dse1pr::URA3 5-FOA growth, OD615, 2 d; at 10 µM; active compounds read high; strain carries analog-sensitive mutant Cbk1 kinase
# [7] = RAM signaling pathway blockade in yeast – S. cerevisiae, Pdr1DBD-CYC8 efflux-inhibited sensitized strain, primary screen (AID 1298;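 active = RAM network inhibition above 8.4% in each of two replicates, 3 SD over the compound average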;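 also: 0% = DMSO untreated cells without growth and 100% = 10 µM 1-NA-PP1 full growth; higher means more yeast growth rescued from 5-FOA killing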); details: S. cerevisiae cbk1-as DSE1-URA3 strain, 5-FOA growth OD615, 2 d; at 50 µM; active compounds read high
SMILES,growth inhibition [1] [%],growth inhibition [2],viability increase [3] [%],viability [4],viability [5],inhibition [6] [%],RAM network inhibition [7] [%]
COc1ccc(C2C(C(=O)Nc3ccc(F)cc3)=C(C)Nc3nc(CCCO)nn32)cc1 (stereo unspecified),-0.24,-1.29%,-1.2,96.6%,100%,0.24,0.37
Cc1ccc(-c2nc(CS(=O)CC(=O)NCc3ccccn3)c(C)o2)cc1 (stereo unspecified),-5.48,7.86%,-1.49,92.2%,90.7%,0.745,1.38
O=C(CS(=O)(=O)c1cn(Cc2cccc(F)c2)c2ccccc12)N1CCOCC1,-9.09,-22%,-3.47,91.1%,88.8%,2.82,6
NC(=O)C1CCN(C(=O)c2cnn(-c3ccccc3)c2NC(=O)c2ccco2)CC1,-2.77,1.08%,-4.39,99.7%,98.8%,1.67,5.39
Cc1ccc(C(=O)Nc2ccc3c(c2)CCC3)o1,-3.56,-9.54%,-2.44,77.5%,69.8%,0.895,-0.68
COC(=O)Cn1c(CN2CCc3ccccc3C2)nc2c1c(=O)n(C)c(=O)n2C,-4.78,0.56%,-1.18,95.6%,96.2%,1.31,8.74
COc1ccc(N2CCN(C(=O)C34CCC(C)(C(=O)C3)C4(C)C)CC2)cc1 (stereo unspecified),-1.5,0.815%,-0.51,88%,91.8%,1.86,-0.21
CC1Cc2ccccc2N1C(=O)CCn1c(=O)sc2ccccc21 (stereo unspecified),-4.26,-16.9%,-1.79,93.3%,85.3%,1.17,3.45
CSc1ccc(Cl)c(C(=O)NCc2ccco2)c1,-3.93,8.44%,-3.7,85.8%,81.6%,2.33,5.31
CC1CCCN(Cc2nc3c(c(=O)n(C)c(=O)n3C)n2CC(=O)c2ccccc2)C1 (stereo unspecified),-8.04,-16.3%,-4.65,78.2%,81.2%,-0.325,4.05
O=C(CCc1nc2ccccc2[nH]1)NC1CCCCC1,-16.3,-17.4%,-0.01,102%,96.9%,1.21,1.28
O=C(c1ccccc1)n1nc(-c2ccccc2)nc1NCc1ccco1,-15.5,-17%,0.43,96.7%,98.1%,2.25,6.58
COc1ccc(-c2nc(C#N)c(NCCCN3CCOCC3)o2)cc1,0.22,-5.34%,-0.09,103%,94%,1.28,0.89
Nc1nc(NC(=O)c2ccco2)nn1-c1ccccc1,-11.7,1.96%,-2.61,93.8%,98.6%,-0.025,5.17
COC(=O)c1ccc(COc2ccc3c(C)c(C)c(=O)oc3c2)o1,-4.33,-4.88%,-0.68,101%,105%,1.5,5.89
CCOC(=O)c1ccc2ncc(C(=O)OCC)c(NCCCN3CCOCC3)c2c1,-4.12,8.23%,-5.66,81.2%,84.5%,0.495,0.57
O=C(CSc1nnnn1-c1ccccc1)CSc1nnnn1-c1ccccc1,-7.66,1.63%,-5.63,92.6%,90.1%,2.98,7.19
O=C(CSc1ccc2nnc(-c3cccnc3)n2n1)N1CCc2ccccc21,-5.28,4.37%,-3.19,103%,94.1%,0.845,4.57
CCOc1ccc(NC(=O)CSc2nc3c(c(=O)n2-c2ccccc2OC)SCC3)cc1,-4.54,-3.66%,-2.57,94.3%,82.5%,0.805,1.18
CCOc1ccccc1Oc1c(C)oc2cc(OC(=O)N3CCOCC3)ccc2c1=O,-12.9,-3.33%,-0.28,103%,103%,2.8,4.64
FC(F)Sc1ccc(Nc2ncnc3nc[nH]c23)cc1,16.9,57.8% (active),-1.54,92.8%,90.5%,1.23,4.41
O=C(O)CC(CNS(=O)(=O)c1ccccc1)c1ccccc1 (stereo unspecified),-1.83,1.5%,0.76,100%,98.6%,1.54,-0.36
Cc1onc(-c2ccccc2Cl)c1C(=O)Nc1ccc(S(=O)(=O)N2CCCC2)cc1,0.03,9.99%,-2.15,86.3%,81.2%,1.72,4.75
CN1CCN(C(=O)c2ccccc2NC(=O)Cc2ccccc2)CC1,-12.3,1.69%,-1.06,98.4%,103%,1.83,1.81

SMILES,growth inhibition [1] [%],growth inhibition [2],viability increase [3] [%],viability [4],viability [5],inhibition [6] [%],RAM network inhibition [7] [%]
O=S(=O)(NC1CCCCC1)c1ccc(Br)cc1,2.22,1.47%,-2.36,89.3%,89.8%,0.065,2.96
CCN1CCN(C(c2cccs2)C(C)NC(=O)c2cccc(OC)c2)CC1 (stereo unspecified),-2.49,-14.8%,-2.25,103%,89.7%,-0.09,-0.01
CCOC(=O)C1CCCN(C(=O)c2ccc(CNc3c(N4CCC(C)CC4)c(=O)c3=O)cc2)C1 (stereo unspecified),-16.1,-24.3%,0.29,102%,98.9%,2.57,4.84
Cc1noc(NS(=O)(=O)c2ccc(N3Cc4ccccc4C3=O)cc2)c1C,-3.04,0.35%,-2.74,102%,104%,1.45,5.3
CC(C)(C)NC(=O)CSc1nc(O)cc(=O)n1-c1ccccc1F,-5.45,-3.51%,-0.7,95.5%,101%,0.91,1.87
O=C(c1ccc(S(=O)(=O)N2CCCCC2)cc1)N1CCN=C1SCc1cccnc1,-1.57,-2.72%,1.27,89.4%,89.3%,1.77,4.85
COc1ccc(OC)c(-c2nc(C(N)=O)c3[nH]c(=O)n(-c4ccc(F)cc4)c3n2)c1,-0.485,-10.4%,-2.73,95.4%,103%,2.46,0.16
Cc1ccc(/C=N/n2c(C)nnc2C)cc1,-5.29,-2.88%,-1.74,87.4%,99.1%,0.135,0.41
Fc1ccc(-c2nnc(-c3ccc(Cl)cc3Cl)o2)cc1,-6.69,-11.2%,-5.12,70.6%,64.2%,3.06,3.99
CCOC(=O)C1CCN(C(c2cccc(OC)c2)c2sc3nc(C)nn3c2O)CC1 (stereo unspecified),-2.67,-6.39%,-1.96,94.2%,95.9%,0.11,-0.51
COCCSc1nc2c(c(=O)[nH]c(=O)n2C)n1CCC(C)C,-19.7,-18.9%,-1.88,103%,97.3%,1.55,2.8
CCOC(=O)Nc1sc(NS(=O)(=O)c2ccccc2)nc1C,-10.4,3.58%,-0.61,105%,104%,0.295,2.87
COc1cc(C2C(C#N)=C(C)NC3=C2C(=O)CC(C)(C)C3)ccc1OCCO (stereo unspecified),-9.96,-14.6%,-0.94,97.8%,104%,1.43,3.55
CCN(CC)CCNC(=O)c1cc2c(-c3ccc(Cl)cc3)nn(C)c2s1,-4.4,2.85%,-8.35,2.18% (active),1.95% (active),0.905,4.19
COc1ccc(N2C(=O)CC(c3ccc(OC(C)C)cc3)C2=O)cc1 (stereo unspecified),-5.08,-8.6%,1.46,97.9%,104%,1.39,3.45
COC(=O)c1c(NC(=O)c2nc3ccccc3s2)sc2c1CCN(C(C)=O)C2,7.87,1.73%,-6.02,71.7%,68%,4,5.96
COc1cc(OC)c(NC2c3ccccc3C(=O)N2c2cc(C)ccn2)cc1Cl (stereo unspecified),-11.7,-3.74%,0.48,92.9%,84.2%,0,6.68
Cc1ccc(F)c(NC=C2C(=O)OC(C)(C)OC2=O)c1,-10.2,-7.67%,0.97,87.9%,92.8%,2.53,2.44
CCCCCCNS(=O)(=O)c1nc2nc(C)cc(C)n2n1,-15.4,-13.1%,2.63,104%,104%,1.35,1.21
CCOC(=O)Cn1c(=O)oc2cc(S(=O)(=O)Nc3ccc(N(CC)CC)cc3C)ccc21,-11.3,-8.05%,0.16,85.6%,86.6%,1.81,9.51
CCN(CC)S(=O)(=O)c1cc(C(=O)Oc2ccccc2OC)ccc1OC,4.58,2.38%,-0.11,86.1%,85.6%,1.38,3.93
O=C1NC(=O)C(CC(=O)N(Cc2ccco2)C2(C(=O)NC3CCCCC3)CCCCC2)N1 (stereo unspecified),-7.57,-7.79%,-2.17,104%,93.4%,-0.005,2.23
O=C(Nc1nc(-c2ccco2)c(-c2ccco2)s1)C1CC(=O)N(c2ccc3c(c2)OCCO3)C1 (stereo unspecified),-14.8,-20.3%,-3.72,76.5%,78.8%,2.66,4.02
COc1ccc(-c2nc(C(N)=O)c3[nH]c(=O)n(-c4ccccc4OC)c3n2)c(OC)c1,-0.775,4.02%,-4.59,74.1%,63.2%,0.63,0.1
